Rev-erbA mod: modulators of Rev-erb alpha DNA binding, primary screen, biochemical, FITC-DNA, fluorescence polarization, uHTS. Nuclear receptor subfamily 1 group D member 1 (Homo sapiens), P20393. Rev-erbα–FITC-DNA binding, 90 min. activity, % at 10 µM. 0.79% of 370,000 active;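 active = activity above about 14%, limit read from the data; passing the limit was not always enough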;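 note: 0% = DMSO wells with 35 nM protein and 100% = DMSO wells with 750 nM protein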
Target sequence (P20393 whole entry, looked up): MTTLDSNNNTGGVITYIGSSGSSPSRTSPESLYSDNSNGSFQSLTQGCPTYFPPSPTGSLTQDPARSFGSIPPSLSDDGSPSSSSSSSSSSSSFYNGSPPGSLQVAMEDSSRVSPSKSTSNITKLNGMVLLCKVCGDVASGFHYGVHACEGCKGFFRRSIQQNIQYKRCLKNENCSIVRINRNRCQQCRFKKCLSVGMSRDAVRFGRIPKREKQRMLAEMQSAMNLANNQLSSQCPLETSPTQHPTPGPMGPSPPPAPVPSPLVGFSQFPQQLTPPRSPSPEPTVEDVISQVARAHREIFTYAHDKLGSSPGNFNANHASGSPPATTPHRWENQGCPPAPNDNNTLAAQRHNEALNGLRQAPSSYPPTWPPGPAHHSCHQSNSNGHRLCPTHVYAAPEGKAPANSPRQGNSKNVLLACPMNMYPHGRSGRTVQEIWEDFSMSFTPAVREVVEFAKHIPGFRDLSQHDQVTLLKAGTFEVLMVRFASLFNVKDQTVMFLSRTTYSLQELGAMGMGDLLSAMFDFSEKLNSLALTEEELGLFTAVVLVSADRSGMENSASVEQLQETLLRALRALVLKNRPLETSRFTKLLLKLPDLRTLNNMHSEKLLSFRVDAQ
PG9 binder: binders of HIV-1 gp120 antibody PG9, primary screen, biochemical, TR-FRET; AID 624416, 2012; TR-FRET gp120-PG9 antibody binding; 0.43% of 360,000 active; HIV-1 gp120 / PG9 antibody interaction; inhibition, % at 6.7 µM; in the data active = inhibition above about 8.5%
NR2E3 ag-1: NR2E3 agonists in two-hybrid cells, primary screen, cell-based, luminescence, CHO-S, Gal4-NCOR/VP16-NR2E3. inhibition of corepressor binding, % at 3.98 µM. luciferase. 0.35% of 360,000 active. Photoreceptor-specific nuclear receptor (Homo sapiens), Q9Y5X4;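 active = inhibition above the mean of all tested compounds plus 3 SD, cut at about 70% in these data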;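 note: 0% = DMSO with NR2E3 transfected cells and 100% = cells lacking NR2E3 construct; higher means lower luciferase signal from less NR2E3 corepressor binding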
rCAG RNA binder: binders of r(CAG) RNA repeats, primary screen, biochemical, fluorescence | inhibition, % at 3 µM | 1.3% of 370,000 active | r(CAG) RNA repeat, TO-PRO-1 dye displacement fluorescence;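 active = inhibition above the plate cutoff, the mean of all test compounds on that plate plus 3 SD, cut at about 35% in these data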;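 note: 0% = DMSO alone and 100% = 100 µM mitoxantrone as full dye displacement; higher means more dye released from RNA so lower well fluorescence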
NR2E3 ag-2: inhibitors of NR2E3-RetCOR corepressor binding, primary screen, NR2E3 agonist project, biochemical, TR-FRET, GST-NR2E3, biotin-RetCOR | Photoreceptor-specific nuclear receptor (Homo sapiens), Q9Y5X4 | 1536-well | inhibition of corepressor binding, % at 4.78 µM | 0.12% of 320,000 active;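 active = percent inhibition above the cutoff of mean plus 3 SD of all tested compounds, set per screening campaign, cut at about 20% in these data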;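 note: 0% = DMSO wells and 100% = biotin wells as full block of FRET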
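Format: 1536-well format; test system: GST-NR2E3 and biotin-RetCOR proteins; read-out basis: percent inhibition of TR-FRET ratio; timing: 5 h incubation at 4 °C; detection: time-resolved FRET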
PG9 binder conf: binders of anti-gp120 antibody PG9, confirmation, biochemical, TR-FRET. inhibition, % at 6.7 µM. shares compounds with PG9 binder. 90% of 1,500 active. TR-FRET PG9 antibody binding; in the data active = inhibition above about 9%
PGV04 counter: binders of control antibody PGV04, counter-screen for PG9 antibody binder project, biochemical, TR-FRET, distinct HIV envelope site. shares compounds with PG9 binder. TR-FRET PGV04 antibody-gp120 binding. inhibition, % at 6.7 µM. 95% of 1,500 active. AID 651604, 2012; in the data active = inhibition above about 9.5%
An asterisk follows results filed as active. In the library only some 2.6% were active in any assay of this set; here they are far more common.

Screening CC(=O)c1c(OC(=O)c2ccccc2)ccnc1C(F)(F)F returned Rev-erbA mod -3, PG9 binder 9.2*, NR2E3 ag-1 12, rCAG RNA binder 1, NR2E3 ag-2 2, PG9 binder conf 11* and PGV04 counter 11*.
O=C(N[C@H](Cc1ccccc1)C(=O)NCCN1CCOCC1)[C@H]1O[C@@H](n2ccc(=O)[nH]c2=O)[C@H](O)[C@@H]1O was read as Rev-erbA mod 3, PG9 binder -1 and rCAG RNA binder 2.
`CS(=O)(=O)c1ccc2nc(NC(=O)Nc3ccccc3F)sc2c1` gave Rev-erbA mod 23, PG9 binder 33*, NR2E3 ag-1 -185, rCAG RNA binder 9, NR2E3 ag-2 3, PG9 binder conf 27* and PGV04 counter 46*.
Screening Cc1ccc(-c2cnc(C(O)c3ccc(Cl)c(Cl)c3)[nH]2)cc1 (stereo not given) returned Rev-erbA mod 1, PG9 binder 0, NR2E3 ag-1 -21 and rCAG RNA binder 2.
`CCOC(=O)C1(C)CCN1C(=O)c1cc(-c2ccc(Cl)cc2)oc1C` (stereo not given) gave Rev-erbA mod -9, PG9 binder 0, NR2E3 ag-1 -24 and rCAG RNA binder -1.
Screening Cc1cccc(-c2nnc(NC(=O)c3ccc(N4C(=O)CCC4=O)cc3)s2)c1 returned Rev-erbA mod 8, PG9 binder 17*, NR2E3 ag-1 -25, rCAG RNA binder 5, NR2E3 ag-2 -11, PG9 binder conf 4 and PGV04 counter 12*.
For O=C(C1=C(O)C(=O)N(Cc2cccnc2)C1c1cccc(Oc2ccccc2)c1)c1ccco1 (stereo not given) the results were Rev-erbA mod -6, PG9 binder 13*, NR2E3 ag-1 -10, rCAG RNA binder 22, PG9 binder conf 19* and PGV04 counter 28*.
Screening COc1ccc(C(=O)Nc2cc(-c3ccc(C)cc3)no2)cc1 returned Rev-erbA mod -2, PG9 binder 14*, NR2E3 ag-1 -26, rCAG RNA binder 0, PG9 binder conf 15* and PGV04 counter 18*.
`COc1ccc(Cc2nnc(SCC(=O)Nc3ccccc3)[nH]c2=O)cc1` gave Rev-erbA mod 2, PG9 binder 1, NR2E3 ag-1 16, rCAG RNA binder 13 and NR2E3 ag-2 -1.
Screening Cc1ccc([C@@H]2C[C@H]3[C@@H](CN2S(=O)(=O)c2ccc(Cl)cc2)C(=O)C[C@@H](c2ccc(Cl)cc2)N3S(=O)(=O)c2ccccc2C)cc1 returned Rev-erbA mod 2, PG9 binder 0, NR2E3 ag-1 -13 and rCAG RNA binder 12.
`O=C(c1ccc(CSc2nc3ccncc3[nH]2)cc1)N1CCCCCC1` gave Rev-erbA mod -2, PG9 binder -3, NR2E3 ag-1 -71, rCAG RNA binder -3 and NR2E3 ag-2 1.
`Nc1c(C(=O)NCc2ccccc2)sc2nc(N3CCOCC3)c3c(c12)CCCC3` gave Rev-erbA mod 7, PG9 binder 10*, NR2E3 ag-1 5, rCAG RNA binder -2, NR2E3 ag-2 11, PG9 binder conf 8.6* and PGV04 counter 16*.
`[O-][n+]1ccccc1C(O)CSc1ccccc1` (stereo not given) gave Rev-erbA mod -3, PG9 binder 1 and rCAG RNA binder 2.
Screening COCCn1c(=NC(=O)c2sc3ccccc3c2Cl)sc2cc(S(N)(=O)=O)ccc21 returned Rev-erbA mod -5, PG9 binder 18*, NR2E3 ag-1 -18, rCAG RNA binder 13, NR2E3 ag-2 8, PG9 binder conf 24* and PGV04 counter 35*.
COc1ccc(C(=O)COC(=O)c2ccc(-n3cnnn3)cc2)c(OC)c1 was read as Rev-erbA mod 14, PG9 binder 24*, NR2E3 ag-1 8, rCAG RNA binder 5, NR2E3 ag-2 6, PG9 binder conf 36* and PGV04 counter 44*.
`CCOc1c(N2CCOCC2)cnn(C)c1=O` gave Rev-erbA mod 1.
Nc1nc(-c2ccc(Cl)cc2)nnc1-c1ccc(Br)cc1 was read as Rev-erbA mod 11, PG9 binder 13*, NR2E3 ag-1 -52, rCAG RNA binder 4, NR2E3 ag-2 0, PG9 binder conf 16* and PGV04 counter 58*.
`CC(=O)c1sc(C(C)(C)C)cc1NC(=O)c1ccccc1C(=O)O` gave Rev-erbA mod -4, PG9 binder 48*, NR2E3 ag-1 23, rCAG RNA binder 10, NR2E3 ag-2 11, PG9 binder conf 57* and PGV04 counter 65*.
Screening COc1cccc(C(C[N+](=O)[O-])c2c(C)[nH]n(-c3ccccc3)c2=O)c1 (stereo not given) returned Rev-erbA mod 5, PG9 binder -4, NR2E3 ag-1 -8, rCAG RNA binder 5 and NR2E3 ag-2 10.
CCOc1ccc(/C(O)=C2/C(=O)C(=O)N(c3ccccn3)C2c2ccc(C)cc2)c(C)c1 (stereo not given) was read as Rev-erbA mod 4, PG9 binder 20*, NR2E3 ag-1 2, rCAG RNA binder 17, NR2E3 ag-2 11, PG9 binder conf 20* and PGV04 counter 28*.
For Cc1ccc(Sc2c(O)c3ccccc3n(C)c2=O)cc1 the results were Rev-erbA mod 2, PG9 binder 14*, NR2E3 ag-1 0, rCAG RNA binder 1, PG9 binder conf 17* and PGV04 counter 24*.
`Cc1cccc(C(=O)OCC(=O)c2ccc3c(c2)NC(=O)CO3)c1` gave Rev-erbA mod 8, PG9 binder 15*, NR2E3 ag-1 26, rCAG RNA binder 4, PG9 binder conf 16* and PGV04 counter 27*.
For O=C(O)c1cc(-c2ccc(Br)s2)nc2ccccc12 the results were Rev-erbA mod -6, PG9 binder 17*, NR2E3 ag-1 -93, rCAG RNA binder 23, PG9 binder conf 25* and PGV04 counter 68*.
For CCOc1ccc(NC(=O)Cn2cc(C(=O)CC)c3ccccc32)cc1 the results were NR2E3 ag-1 -4 and NR2E3 ag-2 -1.
